MITF TRPM1 HTS = activators of MITF-driven TRPM1 promoter reporter, primary screen, cell-based, SK-MEL-5, luciferase, single point; AID 588334, 2011; SK-MEL-5 TRPM1-promoter luciferase, 24 h; % of positive control, neutral wells = 0; activation, % at 12.5 µM; actives 0.75% (n = 300,000);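 active means mean activation of at least 80% with every replicate also reaching 80%; inconclusive means mean reaches 80% but some replicate falls short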;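 further: 0% = neutral control wells and 100% = parthenolide positive control wells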
HSF-1 act = HSF-1 activators, primary screen, NIH3T3-HGL cells, MG132 stress, luminescence, single point; NIH3T3-HGL HSF-1 luciferase reporter, 8 h; 100% = twice DMSO control signal; activation, % at 9 µM; actives 1.7% (n = 300,000); AID 504408, 2011;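 active means mean replicate activation of at least 50% with a set share of replicates each reaching 50%; inconclusive means only one of those two conditions met; inactive means mean below 50% and too few replicates reaching it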;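 further: 0% = median of the neutral control wells and 100% = twice that signal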
Wnt bcat act = Wnt/beta-catenin pathway activators, primary screen, cell-based, plate reader, single point. Wnt/beta-catenin reporter cell assay, activator. activation, % at 9.35 µM. actives 1.2% (n = 300,000); in the data active means activation above about 30%, passing the limit was not always enough; inconclusive means no clear call, values can overlap the other calls;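 further: 0% = neutral control wells and 100% = positive control wells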
SR-BI DiI-HDL act = activators of SR-BI mediated DiI-HDL uptake, primary screen, ldlA[mSR-BI] CHO cells, DiI fluorescence; actives 0.096% (n = 320,000); AID 504775, 2011; activation, % at 12.5 µM; 3 h; 100 = double the neutral-control signal;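 active means mean replicate activation of at least 60% and every replicate at or above 60%; inconclusive means mean or all-replicate condition met, but not both; inactive means mean below 60% and not all replicates reaching 60%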;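 further: 0% = median plate neutral-control signal and 100% = twice that signal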
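Test system: SR-BI-overexpressing, LDLR-lacking CHO cells; Also added: labelled HDL, 10 µg/mL; Measured by: bottom-read cell fluorescence after medium removal, ex 550/em 595 nm; Timing: 3 h uptake period with compound, 37 °C; Buffer or medium: F12, 0.5% BSA, 25 mM HEPES; Doses: single compound concentration, delivered by pin transfer.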
SR-BI HDL uptake = inhibitors of SR-BI mediated HDL lipid uptake, primary screen, ldlA[mSR-BI] cells, fluorescence, single point; ldlA[mSR-BI] CHO cells, DiI-HDL uptake fluorescence, 3 h; Scavenger receptor class B member 1 (Mus musculus), Q61009; actives 0.96% (n = 320,000); inhibition, % at 12.5 µM;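 active means mean replicate inhibition of at least 70% and a set share of replicates each scoring 70 or more; inconclusive means meets just one of the two criteria; inactive means fails both criteria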;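 further: 0% = median of neutral control wells and 100% = median of positive control wells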
Target sequence (Q61009 whole entry, looked up): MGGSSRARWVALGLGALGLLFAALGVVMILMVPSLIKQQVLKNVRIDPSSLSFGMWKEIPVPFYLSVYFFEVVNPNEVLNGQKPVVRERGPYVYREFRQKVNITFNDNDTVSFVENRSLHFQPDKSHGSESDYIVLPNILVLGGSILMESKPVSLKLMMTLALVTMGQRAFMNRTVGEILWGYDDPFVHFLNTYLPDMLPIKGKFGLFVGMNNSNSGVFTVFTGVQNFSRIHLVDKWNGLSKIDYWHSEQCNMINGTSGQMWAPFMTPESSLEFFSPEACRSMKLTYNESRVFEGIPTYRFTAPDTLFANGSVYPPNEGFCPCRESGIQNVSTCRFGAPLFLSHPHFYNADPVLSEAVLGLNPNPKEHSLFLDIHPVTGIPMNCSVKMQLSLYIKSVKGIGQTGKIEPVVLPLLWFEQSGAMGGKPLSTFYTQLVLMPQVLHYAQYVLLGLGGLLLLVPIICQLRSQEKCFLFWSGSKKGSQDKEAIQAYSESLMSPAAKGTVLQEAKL
* = called active by the depositor; ? = inconclusive; . = not tested or not shown. Shown are actives, neighbours in structure and some others; about 3.6% of the full set was active somewhere.

SMILES	MITF TRPM1 HTS	HSF-1 act	Wnt bcat act	SR-BI DiI-HDL act	SR-BI HDL uptake
COc1cccc(C2NC(=S)NC(C)=C2C(C)=O)c1 (stereo not given)	.	.	-4	.	.
C/C(=N\Nc1ccc([N+](=O)[O-])cc1)c1ccc(N)cc1	76	-7	9	-23	23
Fc1cccc(F)c1[B-](F)(F)F	3	.	-1	.	.
Cc1scc(C(=O)NCc2ccco2)c1-c1ccccc1	-8	63*	.	-6	6
COC(=O)c1cc2c(c3c4cc(OC)ccc4n(S(=O)(=O)c4cccc(C)c4)c13)C(=O)N(Cc1ccc(C(F)(F)F)cc1)C2	.	.	-4	.	.
CC(=O)c1ccc(NC(=O)C2C3C=CC(O3)C2C(=O)O)cc1 (stereo not given)	7	58*	-1	13	-13
Cc1cccc(N=Nc2cnc(N)s2)c1	68	20	35*	-16	16
Nc1cc2ccccc2cc1NS(=O)(=O)N1CCCCC1	.	.	-3	.	.
CC(=O)c1ccc(-c2ccccc2C2=CC(=O)CC(C)(C)C2=O)cc1	.	.	-2	.	.
COc1cccc(S(=O)(=O)N(C)C[C@H]2OCc3cnnn3CCCC(=O)N([C@@H](C)CO)C[C@H]2C)c1	.	.	-1	.	.
COc1ccccc1/C=C/C(=O)Nc1ccc2c(c1)CCC2	114*	44	28	-72	72*
Cc1ccc(NC(=O)c2ccc(OC(=O)CCN3C(=O)c4ccccc4C3=O)cc2)cc1	49	17	46*	.	.
O=S1(=O)CC(c2ccccc2)=NN=C(c2ccccc2)C1	.	.	8	.	.
COc1cccc(N2CCN(c3ncccn3)CC2)c1	64	73*	.	8	-8
O=C(CCCSc1nc2ccccc2[nH]1)N1CCN(c2ccc([N+](=O)[O-])cc2)CC1	-23	73*	.	-53	53
CCOc1ccc(CCNC(=O)/C=C/c2ccco2)cc1OCC	20	-18	34*	-8	8
O=C(C(=O)N(C1CCCCC1)C1CCCCC1)c1ccccc1	.	.	12	.	.
Nc1c(C(=O)N/N=C/c2ccccc2)cnn1-c1ccccc1	64	21	0	-30	30
CCOC(=O)c1c(C)[nH]c(C(=O)N/N=C/c2cc([N+](=O)[O-])ccc2O)c1C	-25	-64	0	-86	86*
Nc1ccccc1SC(CC(=O)c1ccccc1)c1cccc([N+](=O)[O-])c1 (stereo not given)	.	.	-21	.	.
Cc1nc2ccccc2n1CC(O)COCC1CC=CCC1 (stereo not given)	3	87*	.	10	-10
CC(=O)Cn1nnc2sc(-c3ccccc3)cc2c1=O	89*	10	12	-19	19
CC1CCN(C(=O)COC(=O)c2c[nH]c3ccccc23)CC1	63	.	8	-7	7
O=C(COc1ccc(Br)cc1CO)Nc1ccccc1	.	21	31*	8	-8
N/C(=N\c1nc2ccccc2o1)NC(=O)c1ccccc1Br	85*	16	7	-33	33
SMILES	MITF TRPM1 HTS	HSF-1 act	Wnt bcat act	SR-BI DiI-HDL act	SR-BI HDL uptake
COc1cccc(-c2nc(-c3ccc(C(=O)O)cc3)no2)c1	6	13	22	31	-31
COc1cccc(NC(=O)c2ccc3c(c2)N(C)CCS3)c1	58	92*	50*	-91	91*
CC(=O)Nc1cccc(OCc2ccc([N+](=O)[O-])cc2)c1	.	.	43*	.	.
NS(=O)(=O)c1ccc(NS(=O)(=O)c2ccc(NC(=S)Nc3ccccc3)cc2)cc1	1	54*	.	21	-21
Cc1cc(N2CCN(S(C)(=O)=O)C[C@@H]2C)ccc1N1CCN(Cc2ccccc2)[C@@H](C)C1	.	.	-5	.	.
O=C(N/N=C/c1ccccc1[N+](=O)[O-])c1cccs1	.	61*	45*	4	-4
COc1ccc(C(C)(O)c2nc(-c3cccc(C(F)(F)F)c3)cs2)cc1 (stereo not given)	.	.	-3	.	.
COc1ccc(-c2cc(NC(=O)Cc3c[nH]c4ccccc34)ccc2Nc2cccnc2)cc1F	.	.	-1	.	.
O=C(C[C@H]1C[C@@H]2c3cc(NC(=O)c4cccnc4)ccc3O[C@@H]2[C@H](CO)O1)NCc1ccncc1	.	.	-3	.	.
Cc1cccc(N/N=C/c2ccncc2)c1	129*	3	13	-6	6
Cc1ccc(/C=C/C(O)=C2/C(=O)N(C)C3(C)CC2c2ccccc2O3)cc1 (stereo not given)	-10	38	-13	-29	29
COc1ccccc1-c1cnn2c(NC3CCCC3)cc(C)nc12	140*	?	25	-86	86*
O=C(Nc1ccc2[nH]ncc2c1)c1cccc(F)c1	.	24	-3	-3	3
O=C(NCCc1cccs1)c1ccc(Cl)c(Cl)c1	94*	39	37*	-11	11
CC1CCC2(CC1)NC(=O)N(Cc1cccc(C(F)(F)F)c1)C2=O (stereo not given)	-6	13	92*	-63	63
O=C(/C=C\c1ccccc1)Nc1nccs1	34	25	39*	15	-15
Cc1ccc(COc2ccc(Br)cc2/C=N/O)cc1	56	94*	.	-2	2
N#Cc1ccccc1OCC(=O)NCCNC(=O)COc1ccccc1C#N	4	-15	2	10	-10
Cc1ccc(OCC(=O)Nc2cc(C(C)(C)C)on2)cc1C	27	22	9	-19	19
CN(c1ccc(NC(=O)Cc2cn(C)c3ccccc23)cc1)c1ccccn1	.	.	-1	.	.
CC1(C)Cc2nc3sc(C(=O)NCCCO)c(N)c3cc2CO1	.	4	1	16	-16
Fc1cccc2sc(N3CCCC3)nc12	86*	9	14	11	-11

Screening results from PubChem BioAssay.
